Assay results: PubChem BioAssay
Calls of active or inactive are those of the source.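 Rule for the calls, unless noted: active = inhibition above 20% together with a positive visual image hit; inconclusive = visual image hit but inhibition not above 20%; inactive = no visual image hit.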

How the values were obtained:
[1] = inhibitors of TNFa-induced NFkB p65 translocation, primary screen, imaging, HUVEC, MLSMR starter and 10KST1 sets (AID 438); details: HUVEC TNFa-induced p65 nuclear translocation; cell count: measured here: nuclei count (cytotoxicity indicator), at 2.08 µM; inhibition: at 2 µM, stronger effect = higher value, 0% TNFa-plus-vehicle, 100% no-TNFa wells;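 note: compound added about 3h40 before a 20 min TNFalpha stimulation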;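 for inhibition: signal is the nuclear over cytoplasmic p65 intensity ratio per well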
[2] = inhibitors of mutant huntingtin aggregation, primary screen, imaging, exon1htt(103Q)mCFP cells, high-content imaging (AID 483;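 active = visual image review flags a hit and inhibition of aggregation exceeds 20%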;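 note: compound exposure lasted 3 days before fixation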;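 for nuclei count: percent of the per-plate median nuclei count of sample wells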); details: exon1htt(103Q)mCFP cell line, aggregate imaging, at 2 µM; inhibition of aggregation: stronger effect = higher value; nuclei count: measured here: cell count, toxicity
[3] = inhibitors of E-selectin induction by TNFa, primary screen, imaging, HUVEC, immunofluorescence, MLSMR starter and 10KST1 sets (AID 487;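 active = visually confirmed hit in the image check and inhibition above 20%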;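 for inhibition: signal is fraction of cell area covered by stained E-selectin grains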;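 for nuclei count: 100% = median nuclei count of all wells on the same plate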); details: HUVEC TNFalpha-induced E-selectin immunofluorescence imaging, at 2 µM; inhibition: stronger effect = higher value; nuclei count: measured here: cell number, toxicity
[4] = biological target: Voltage-gated potassium channel subunit beta-2 (Rattus norvegicus) (UniProt P62483); assay: KvBeta enzyme negative modulators, primary screen, biochemical, NADPH fluorescence (AID 622;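 active = fluorescence slope higher than the sample average by over 3 SD, cut at about -0.22 in these data, passing the limit was not always enough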;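 note: slope of raw intensity against log time taken from 70 to 1610 s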); details: recombinant KvBeta, 4-cyanobenzaldehyde reduction, at 10 µM, stronger effect = higher value
[5] = biological target: Voltage-gated potassium channel subunit beta-2 (Rattus norvegicus) (UniProt P62483); assay: KvBeta positive modulators, primary screen, biochemical, NADPH fluorescence (AID 623;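 active = NADPH fluorescence slope more negative than the mean of all samples by about 3 SD, 99.7% confidence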;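 note: fluorescence intensity change per second fitted from 20 to 320 s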); details: Recombinant KvBeta, NADPH fluorescence decrease slope, 10 min; at 10 µM; stronger effect = lower value
[6] = biological target: Muscarinic acetylcholine receptor M4 (Homo sapiens) (UniProt P08173); assay: compounds altering M4/GIRK thallium flux, either direction, primary screen, M4 allosteric agonist project, cell-based, HEK293 M4/GIRK, BTC-AM (AID 625;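 active = fluorescence slope after compound addition differing from the mean of all tested samples at 99.7% confidence, mostly higher but some lower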;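 note: thallium influx through GIRK channels coupled to M4 in HEK293 cells with BTC-AM dye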); details: at 10 µM, actives lie on both sides
Summary of the method: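 assay system = HEK293 cells with M4 receptor and GIRK channels | medium = pH 7.3 thallium assay buffer | doses = 10 µM final, single point | timing = cells overnight at 37 °C, BTC-AM loading 1 h, reads 2 min total | signal = BTC-AM fluorescence, 1 Hz kinetic reads | read-out = post-addition slope, 15–24 s, of baseline-normalized fluorescence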

[7] = inhibitors of Sendai virus-induced IRF3 signaling, primary screen, TLR/RLR signaling modifier project, cell-based, Sendai virus stimulus, luciferase, 10K MLSCN set (AID 602276;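 active = inhibition at or above 50% at 10 µM; inactive = inhibition below 50%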;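 note: firefly luciferase from ISG56 promoter only with Renilla not read in this screen; 0% = Sendai virus plus DMSO and 100% = medium plus DMSO without virus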); details: HEK293 RL24 IRF3 luciferase reporter, at 10 µM, stronger effect = higher value
[8] = inhibitors of poly I:C-induced TLR3 signaling, primary screen, cell-based, poly I:C stimulus, luciferase, 10K MLSCN set (AID 602277;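 active = inhibition of the reporter signal at or above 50%; inactive = inhibition below 50%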); details: HEK293-TLR3 RL24 IRF3 luciferase reporter, at 10 µM, stronger effect = higher value

Chain of Muscarinic acetylcholine receptor M4 (Homo sapiens) (P08173 whole entry, looked up): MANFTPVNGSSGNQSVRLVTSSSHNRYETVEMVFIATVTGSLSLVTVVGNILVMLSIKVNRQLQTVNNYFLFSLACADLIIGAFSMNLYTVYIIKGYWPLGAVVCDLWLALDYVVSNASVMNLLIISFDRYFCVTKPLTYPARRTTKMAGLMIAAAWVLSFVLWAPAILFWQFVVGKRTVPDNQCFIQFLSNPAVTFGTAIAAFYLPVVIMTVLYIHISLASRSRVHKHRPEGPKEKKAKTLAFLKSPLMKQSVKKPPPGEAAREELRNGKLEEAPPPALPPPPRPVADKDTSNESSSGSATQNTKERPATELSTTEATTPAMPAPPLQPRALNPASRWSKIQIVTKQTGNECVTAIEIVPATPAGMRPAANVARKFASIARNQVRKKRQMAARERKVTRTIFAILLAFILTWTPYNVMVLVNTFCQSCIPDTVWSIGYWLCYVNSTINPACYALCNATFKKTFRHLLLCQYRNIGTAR
Chain of Voltage-gated potassium channel subunit beta-2 (Rattus norvegicus) (P62483 whole entry, looked up): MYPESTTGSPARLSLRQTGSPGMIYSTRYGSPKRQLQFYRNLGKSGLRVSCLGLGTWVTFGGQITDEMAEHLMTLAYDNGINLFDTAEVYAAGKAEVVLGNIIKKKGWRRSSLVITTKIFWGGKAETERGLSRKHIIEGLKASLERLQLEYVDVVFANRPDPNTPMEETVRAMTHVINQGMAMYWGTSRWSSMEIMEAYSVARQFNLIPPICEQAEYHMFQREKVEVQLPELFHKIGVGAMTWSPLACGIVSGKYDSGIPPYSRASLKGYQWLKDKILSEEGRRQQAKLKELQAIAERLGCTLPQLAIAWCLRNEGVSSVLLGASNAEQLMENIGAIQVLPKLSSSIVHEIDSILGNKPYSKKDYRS

Row | Compound | cell count [1] | inhibition [1] | inhibition of aggregation [2] | nuclei count [2] [%] | inhibition [3] | nuclei count [3] [%] | fluorescence slope [4] | NADPH fluorescence slope [5] | fluorescence slope [6] | inhibition [7] | inhibition [8]
1 | CCOC(=O)c1cc2sccc2n1CC(=O)Nc1ccc2c(c1)OCCO2 | 513 | -14.9% (inactive) | -25.9% (inactive) | 108 | 12.2% (inactive) | 117 | -0.61 (inactive) | 4.2e-06 (inactive) | 0.00667 (inactive) | -5.94% (inactive) | -4.31% (inactive)
2 | COc1cccc(OC)c1C(=O)N1CCN(S(=O)(=O)c2ccccc2)CC1 | 437 | 1.4% (inactive) | -1.7% (inactive) | 105 | -13.1% (inactive) | 102 | -0.531 (inactive) | -6.4e-05 (inactive) | 0.00446 (inactive) | -2.45% (inactive) | 19.4% (inactive)
3 | O=C(CN1C(=O)COc2ccccc21)NCCN1CCc2ccccc2C1 | 681 | 7.3% (inactive) | 30.2% (inactive) | 95 | -2.1% (inactive) | 92.7 | -0.573 (inactive) | -5.4e-05 (inactive) | 0.00634 (inactive) | 12.1% (inactive) | 26.1% (inactive)
4 | CCN(CCO)C1CC(=O)N(c2ccccc2C)C1=O (centres undefined) | 486 | 7.7% (inactive) | 12.4% (inactive) | 104 | -126% (inactive) | 145 | -0.321 (inactive) | -3.6e-05 (inactive) | 0.00663 (inactive) | 4.48% (inactive) | 13% (inactive)
5 | COCCCn1c2nc3ccccc3nc2c2c(=O)n(-c3ccccc3OC)cnc21 | 334 | 6.3% (inactive) | -5.4% (inactive) | 98.2 | 16.9% (inactive) | 102 | -0.457 (inactive) | 4.9e-05 (inactive) | 0.0045 (inactive) | -1.7% (inactive) | -9.3% (inactive)
6 | COC(=O)CCc1c(C)c(C#N)c2nc3ccccc3n2c1N1CCCC1 | 490 | -2.7% (inactive) | 9.1% (inactive) | 103 | -103% (inactive) | 159 | -0.0763 (active) | -4e-06 (inactive) | 0.00578 (inactive) | 15% (inactive) | -5.51% (inactive)
7 | N#CC1=C(N)SC(N)=C(C#N)C1CCc1ccccc1 | 300 | -3.2% (inactive) | -16.8% (inactive) | 83 | -171% (inactive) | 104 | -0.543 (inactive) | -2e-06 (inactive) | 0.00612 (inactive) | 18% (inactive) | 26.3% (inactive)
8 | CC(=O)N1c2c(cc(Br)cc2S(=O)(=O)N2CCN(c3ccccn3)CC2)CC1C (centres undefined) | 365 | -15.4% (inactive) | 21.2% (inactive) | 93.1 | -49.9% (inactive) | 128 | -0.523 (inactive) | -0.000101 (inactive) | 0.00651 (inactive) | 15.6% (inactive) | 6.87% (inactive)
9 | O=c1cc(-c2ccccc2)[nH]c2nc3ccccc3n12 | 302 | -1.2% (inactive) | 15.1% (inactive) | 99.6 | -4.8% (inactive) | 96.2 | -0.422 (inactive) | 2.4e-05 (inactive) | 0.00541 (inactive) | 40.6% (inactive) | 27% (inactive)
10 | O=C(CSc1nnc2sc3ccccc3n12)c1ccco1 | 308 | 1.9% (inactive) | 23.4% (inactive) | 83.3 | 19.6% (inactive) | 91.6 | -0.293 (inactive) | -5e-05 (inactive) | 0.00582 (inactive) | -17.8% (inactive) | -83.7% (inactive)
11 | CC12CN3CC(C)(CN(C1)C3c1ccc(Br)cc1)C2 (centres undefined) | 565 | -1.2% (inactive) | 5.1% (inactive) | 97.5 | -50.4% (inactive) | 96.1 | -0.607 (inactive) | -4.3e-05 (inactive) | 0.00246 (inactive) | 13.8% (inactive) | 13.4% (inactive)
12 | CCSC1=NCN(CCCC(=O)O)CN1 | 645 | 10.1% (inactive) | 5.8% (inactive) | 106 | -81.7% (inactive) | 125 | -0.558 (inactive) | -4e-05 (inactive) | 0.00489 (inactive) | 12.3% (inactive) | 10.3% (inactive)
13 | O=C(CCCCC(=O)NCc1cccs1)NCc1cccs1 | 681 | -12.6% (inactive) | -3.7% (inactive) | 110 | 0.6% (inactive) | 88.9 | -0.571 (inactive) | 3.2e-05 (inactive) | 0.00493 (inactive) | -6.61% (inactive) | 0.312% (inactive)
14 | CCOC(=O)C1CCCN(S(=O)(=O)c2cccs2)C1 (centres undefined) | 243 | 11.2% (inactive) | -5.5% (inactive) | 95.8 | -8.8% (inactive) | 95.2 | -0.479 (inactive) | 1.6e-05 (inactive) | 0.00471 (inactive) | -3.56% (inactive) | 4.98% (inactive)
15 | Cc1c(NC(=O)C(C)OC(=O)C(NC(=O)c2ccco2)C(C)C)c(=O)n(-c2ccccc2)n1C (centres undefined) | 419 | -8% (inactive) | -12.5% (inactive) | 105 | -25.3% (inactive) | 106 | -0.276 (inactive) | -5.3e-05 (inactive) | 0.00712 (inactive) | 10.2% (inactive) | 14.1% (inactive)
16 | CCCCOc1cccc(NC(=O)CSc2nccn2C)c1 | 397 | 2.5% (inactive) | 0.8% (inactive) | 96.8 | 6.2% (inactive) | 108 | -0.318 (inactive) | -3.3e-05 (inactive) | 0.00562 (inactive) | -4.33% (inactive) | -42.2% (inactive)
17 | O=C(Nc1cc(C(F)(F)F)ccc1Cl)c1cc(C2CC2)on1 | 404 | -3.9% (inactive) | -8.1% (inactive) | 102 | -25.8% (inactive) | 61.5 | -0.45 (inactive) | -5.4e-05 (inactive) | 0.00518 (inactive) | 21.5% (inactive) | 27.4% (inactive)
18 | COCCNc1nc(C(C)(C)C)nc2c1nnn2Cc1ccccc1Cl | 419 | 15.8% (inactive) | 1% (inactive) | 106 | 14.6% (inactive) | 111 | -0.462 (inactive) | -1.9e-06 (inactive) | 0.00616 (inactive) | -0.805% (inactive) | 56% (active)
19 | COCCCNC(=O)C(Cc1ccccc1)NS(=O)(=O)c1ccc2c(c1)c(=O)n(C)c(=O)n2C (centres undefined) | 561 | -2.5% (inactive) | 42.3% (active) | 94.5 | -10.2% (inactive) | 117 | -0.468 (inactive) | -8e-06 (inactive) | 0.00611 (inactive) | -1.6% (inactive) | 19.2% (inactive)
